HTR1E agonist – agonists of human 5-HT1E serotonin receptor | P28566 | CHO 5-HT1E Ga15 NFAT-bla reporter, FRET; 0% DMSO wells, 100% control agonist wells | activation, % at 6 µM | 65,000 compounds, 0.69% hits | AID 574;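 active = activation above a set limit, the screen-wide mean activation plus 3 SD, cut at about 8.5% in these data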;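 also: 100% = positive control agonist at 1 µM giving full maximal response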
S1P3 ag – S1P3 (human) receptor agonism | S1P3 NFAT-BLA reporter cells, FRET ratio; relative to 1 µM S1P, basal subtracted | activation, % at 4.5 µM | 60,000 compounds, 0.1% hits;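 active = activation above the screen-wide mean plus 3 SD, cut at about 4.5% in these data, passing the limit was not always enough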
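Measure – % activation relative to 1 µM S1P (100%), per plate · System – stable CHO line with human S1P3, Gα16, NFAT-BLA reporter · Timing – cells plated overnight, compound 4 h 37 °C, substrate 2 h RT · Technique – fluorescent BLA substrate, ex 405 nm, em 460/535 nm ratio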
HTR1A agonist – agonists of human 5-HT1a serotonin receptor; CHO 5-HT1a Ga15 NFAT-bla reporter, FRET ratio; 0% basal, 100% maximal reference agonist; activation, % at 10 µM; 65,000 compounds, 0.56% hits; AID 567;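 active = activation above the screen-wide mean activation plus 3 SD, cut at about 19% in these data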;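 also: 0% = DMSO wells and 100% = 5-CT at EC100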
5HT1E antag – 5-HT1E (human) receptor antagonism | 65,000 compounds, 0.99% hits | P28566 | inhibition, % at 6 µM | CHO 5-HT1E Ga15 NFAT-bla reporter, FRET, antagonist;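 active = inhibition above a set limit, the mean inhibition across every tested compound plus 3 SD, cut at about 29% in these data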;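 also: signal is the 460 over 535 nm emission ratio of beta-lactamase substrate; 0% = agonist plus DMSO wells and 100% = wells without agonist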
5HT1a antag – blocks the human serotonin 5-HT1a receptor | CHO 5-HT1a Ga15 NFAT-bla reporter, antagonist mode | inhibition, % at 10 µM | 62,000 compounds, 0.68% hits;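 active = inhibition above the mean of all tested compounds plus 3 SD, cut at about 43% in these data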;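 also: receptor stimulated by 5-CT agonist at 100 nM near EC80; beta-lactamase reporter measured by ratiometric fluorescence of a cleavable substrate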
S1P1 ag-PAM – S1P1 (human) agonism or agonism potentiation; activation, % at 9.5 µM; S1P1 CRE-bla cells, forskolin, beta-lactamase FRET, potentiator mode; S1P1 agonist co-added at EC20, 2 nM; 100% = saturating reference agonist, 0% = basal; 56,000 compounds, 0.57% hits;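 active = activation above a cutoff set at the mean activation of all tested compounds plus 3 SD, cut at about 54% in these data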;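 also: forskolin at 4 µM as EC80 and the EC20 agonist is SEW2871; 100% = SEW2871 at its EC100 plus forskolin at EC80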
Target sequence (P21453 whole entry, looked up): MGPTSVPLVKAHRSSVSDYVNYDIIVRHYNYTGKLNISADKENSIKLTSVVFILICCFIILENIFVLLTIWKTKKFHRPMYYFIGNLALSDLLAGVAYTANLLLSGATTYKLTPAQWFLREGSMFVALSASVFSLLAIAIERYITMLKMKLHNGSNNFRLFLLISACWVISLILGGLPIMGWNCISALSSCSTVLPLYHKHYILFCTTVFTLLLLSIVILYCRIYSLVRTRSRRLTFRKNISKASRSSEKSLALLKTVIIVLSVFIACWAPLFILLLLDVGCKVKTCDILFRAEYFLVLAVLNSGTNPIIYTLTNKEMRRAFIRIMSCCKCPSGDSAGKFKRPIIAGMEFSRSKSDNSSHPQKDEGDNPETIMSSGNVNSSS
* = called active by the depositor; . = no result shown. Hits are enriched below; roughly 2.9% of the tested compounds scored in any of these assays.

SMILES	HTR1E agonist	S1P3 ag	HTR1A agonist	5HT1E antag	5HT1a antag	S1P1 ag-PAM
CC1(C)CC(=O)C(C=Nc2ccc3[nH]ncc3c2)=C(O)C1	0	-2	-3	18	17	99*
Cc1cc(C)n(-c2nc(NCCO)c3c4c(sc3n2)CCCC4)n1	0	28*	45*	-12	-19	-68
COC(=O)c1cc(CSc2nnc(-c3ccccc3)c(-c3ccccc3)n2)oc1C	0	4	-2	9	8	96*
O=C(O)c1ccccc1C(=O)N1CCN(c2cccc(Cl)c2)CC1	45*	0	4	1	21	12
COc1ccc(C(=O)N2CCN(c3cccc(Cl)c3)CC2)c(OC)c1	1	-1	0	12	20	.
COc1ccc(-c2coc3cc(O)cc(O)c3c2=O)cc1	0	-2	1	12	.	-17
Cc1ccc(Cn2c(SCc3cccnc3)nc3c2c(=O)n(C)c(=O)n3C)cc1	0	-1	29*	5	5	-10
COC(=O)C1CCN(C(=O)C(C)Oc2ccc(Cl)cc2Cl)CC1 (stereo not drawn)	-2	.	90*	3	24	.
CCCCNC(=O)c1c(N)n(/N=C/c2ccccn2)c2nc3ccccc3nc12	1	.	-2	-12	-7	.
COc1ccc(N2C(=O)CCC(C(=O)Nc3cccc(C)n3)C2c2ccc(OC)c(OC)c2)cc1 (stereo not drawn)	-2	.	29*	12	0	.
Cc1ccc(C(=O)CSc2nnc(COc3cccc4cccnc34)o2)cc1	0	-1	-2	10	-3	12
CCCCOc1ccc(/C(N)=N/O)cc1	-1	-1	-1	11	4	.
COC(=O)c1cc(OC)c(OC)cc1NC(=O)C1CCC(=O)N1S(=O)(=O)c1ccc(C)cc1 (stereo not drawn)	0	-1	3	36*	15	8
Cc1cnn(-c2nc(-c3cccs3)cc(C(F)(F)F)n2)c1	-1	-1	-4	29*	17	-10
CCNc1ccc(C(=O)OCC)cc1NC(=O)c1cccc(N(C)C)c1	0	.	-4	45*	28	.
COc1cccc(N2C(=O)CC(N3CCC(C(N)=O)(N4CCCCC4)CC3)C2=O)c1 (stereo not drawn)	0	-1	-1	1	2	-16
COc1ccc(-c2cc(C(F)(F)F)nc(NCc3ccco3)n2)cc1OC	1	.	-1	26	30	.
Cc1cccc(-n2ncc3c(N(C)Cc4ccccc4)ncnc32)c1	2	-1	0	-5	-5	10
CC(C)OCCCn1c(=N)c(C(N)=S)cc2c(=O)n3ccccc3nc21	0	-3	6	-7	.	-9
O=C(CCn1c(=O)oc2ccccc21)NCc1cccs1	-1	-1	0	7	4	8
O=C(NCC(=O)N(c1ccccc1)C(C(=O)NCC1CCCO1)c1ccccc1)c1ccco1 (stereo not drawn)	0	-1	-2	1	8	6
CC(=O)CC1(O)C(=O)N(CN2CCN(c3ccccc3)CC2)c2ccccc21 (stereo not drawn)	15*	-1	0	19	12	14
CSc1ccccc1N=CC1=C(O)CC(C)(C)CC1=O	-2	-2	-4	72*	74*	26
N#Cc1c(N)nc(SCc2ccncc2)c(C#N)c1-c1cccs1	0	-1	1	43*	5	18
OC(COC1CCCCC1)CN1CCN(c2ccccc2)CC1 (stereo not drawn)	1	0	7	0	45*	13
SMILES	HTR1E agonist	S1P3 ag	HTR1A agonist	5HT1E antag	5HT1a antag	S1P1 ag-PAM
Cc1cccc(OCC(O)Cn2c(=N)n(CCN3CCCCC3)c3ccccc32)c1 (stereo not drawn)	0	-2	7	6	68*	-7
COC1(OC)N=C(NC(=O)Nc2ccccc2)C2(C#N)C(c3ccccc3)C12C#N (stereo not drawn)	0	-1	-1	9	-6	15
CC(C)Oc1cc(O)c2c(=O)c(-c3ccc(O)cc3)coc2c1	1	-1	-1	4	11	107*
CCCCn1c(NC(=O)CC)c(C#N)c2nc3ccccc3nc21	3	0	4	6	11	-1
CCC(C)NC(=O)c1ccccc1NC(=O)CN1C(=O)c2ccccc2S1(=O)=O (stereo not drawn)	0	0	-2	-6	3	-16
COc1ccc(C(=O)Nc2ccc(Cl)cc2C(=O)NCc2ccco2)cc1OC	0	-2	-4	40*	5	-32
COCCn1cc(C(=O)c2ccccc2OCC(=O)Nc2cc(C)on2)cc(C#N)c1=O	0	.	1	5	8	.
CCOC(=O)N1CCC(n2c(SCC(=O)NCc3ccccc3)nc3ccccc3c2=O)CC1	0	.	0	11	41	.
CC(C)CNc1nc2c(c(=O)n(C)c(=O)n2C)n1Cc1cccc(Br)c1	0	-4	-1	-11	.	-12
N#C/C(=C(/O)COC(=O)c1ccc2c(c1)OCCO2)c1nc2ccccc2[nH]1	1	-1	-3	5	0	-7
CCOc1cccc(-c2nnc3sc(C4CCCCC4)nn23)c1	0	7	1	10	.	42
N=c1n(Cc2ccccc2)c2ccccc2n1CC(O)c1ccco1 (stereo not drawn)	0	0	-4	0	13	-1
CCOCCCNC(=O)Cc1c(C(=O)O)[nH]c2ccc(Cl)cc12	0	-1	1	6	-2	-10
CCOc1cc(CN2CCN(c3cccc(C(F)(F)F)c3)CC2)ccc1O	8	0	20*	9	33	.
CCCc1nc2oc3c(NCCOCCO)ncnc3c2c2c1COC(C)(C)C2	-1	-1	1	30*	7	6
Cc1ccc(-n2c(SCC(=O)N3CCOCC3)nnc2-c2cccnc2)cc1C	44*	-1	3	-1	-4	2
Cc1cccn2c(=O)c3cc(C#N)c(=NC(=O)c4ccncc4)n(Cc4ccco4)c3nc12	1	0	2	-2	-5	-3
O=C(COC(=O)c1ccccc1S(=O)(=O)N1CCCCC1)NCC(F)(F)F	-1	1	-5	29*	12	12
N#Cc1c(N)nc(SCc2ccccn2)c(C#N)c1-c1cccs1	0	-2	5	30*	.	-26
Cc1cccc(-n2ncc(C#N)c2N)c1	0	0	0	-6	-12	-8
COc1ccc(CC(=O)Nc2cccc(-c3nnc(-c4ccccc4)o3)c2)cc1OC	0	-2	1	18	16	44
N=c1c2c(-c3ccccc3)c(-c3ccccc3)n(Cc3ccco3)c2ncn1Cc1ccco1	2	-1	-3	-7	57*	-23
Cc1cc(C)n(-c2ccc(-n3ccnc3)nn2)n1	0	-1	-1	3	8	-6
Cc1noc(C)c1CSc1nc2ccccc2[nH]1	-1	1	67*	14	-2	-5
CCC(=O)Nc1cc(C)c(NC(=O)c2ccco2)cn1	0	.	1	1	3	.
Cc1csc(SCC(=O)c2cc(C)n(Cc3cccs3)c2C)n1	0	0	-2	-3	8	86*
